An excerpt weighted towards active compounds, which were near 2.5% of everything screened.
NR2E3 ag-1 – agonists of human nuclear receptor NR2E3 | GST-NR2E3/biotin-RetCOR TR-FRET, 1536-well | Q9Y5X4 | inhibition of corepressor binding, % at 4.78 µM | 320,000 compounds, 0.12% hits;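 active = percent inhibition above the cutoff of mean plus 3 SD of all tested compounds, set per screening campaign, cut at about 20% in these data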;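 also: 0% = DMSO wells and 100% = biotin wells as full block of FRET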
Target sequence (Q9Y5X4 whole entry, looked up): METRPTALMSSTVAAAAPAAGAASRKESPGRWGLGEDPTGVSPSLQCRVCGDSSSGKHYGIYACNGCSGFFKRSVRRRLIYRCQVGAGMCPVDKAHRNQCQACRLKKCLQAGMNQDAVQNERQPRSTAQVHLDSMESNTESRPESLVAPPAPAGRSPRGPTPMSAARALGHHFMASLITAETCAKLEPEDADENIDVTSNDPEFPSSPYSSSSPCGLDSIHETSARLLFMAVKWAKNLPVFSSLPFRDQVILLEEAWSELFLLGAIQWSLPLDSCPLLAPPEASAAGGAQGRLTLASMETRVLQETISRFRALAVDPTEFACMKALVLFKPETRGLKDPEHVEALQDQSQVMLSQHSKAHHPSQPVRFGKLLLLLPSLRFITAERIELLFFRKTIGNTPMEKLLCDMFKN
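Assay system: NR2E3–RetCOR corepressor complex. Quantity: 1.35 nM GST-NR2E3. Buffer or medium: pH 7.5 Tris-based buffer. Reagent: biotinylated RetCOR corepressor at 7 nM final. Schedule: 5 h at 4 °C. Detection: TR-FRET, emission read at 617 and 671 nm. Replicates: one well per compound, singlicate testing.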
bovine MsrA act – activates bovine MsrA enzyme. purified bovine MsrA, absorbance read-out. activation, % at 10.6 µM. AID 602163. 360,000 compounds, 0.3% hits; in the data active = activation above about 7.5%;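 also: 0% = vehicle and 100% = reference activator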
NadD inh – blocks S. aureus nicotinate mononucleotide adenylyltransferase | purified NadD enzyme, colorimetric absorbance read-out | 360,000 compounds, 0.78% hits | inhibition, % at 20 µM; in the data active = inhibition above about 26%
NR2E3 ag-2 – human photoreceptor-specific nuclear receptor agonism; CHO-S Gal4-NCOR/VP16-NR2E3 two-hybrid, luciferase; 360,000 compounds, 0.35% hits; AID 602229; inhibition of corepressor binding, % at 3.98 µM;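 active = inhibition above the mean of all tested compounds plus 3 SD, cut at about 70% in these data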;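 also: 0% = DMSO with NR2E3 transfected cells and 100% = cells lacking NR2E3 construct; higher means lower luciferase signal from less NR2E3 corepressor binding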
GalR3 antag – antagonists of human GalR3; 360,000 compounds, 0.44% hits; O60755; inhibition, % at 3 µM; HEK293 GalR3-CNG cAMP membrane potential fluorescence; galR3 body fused to GalR1 C-terminus;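 active = inhibition above the screen-wide average plus 3 SD, cut at about 13% in these data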;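 also: forskolin and galanin both at EC90 stimulate the cells; cAMP rise reported by CNG channel membrane potential dye signal; 0% = forskolin plus galanin with DMSO and 100% = forskolin alone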
Target sequence (O60755 1-299 limits assumed): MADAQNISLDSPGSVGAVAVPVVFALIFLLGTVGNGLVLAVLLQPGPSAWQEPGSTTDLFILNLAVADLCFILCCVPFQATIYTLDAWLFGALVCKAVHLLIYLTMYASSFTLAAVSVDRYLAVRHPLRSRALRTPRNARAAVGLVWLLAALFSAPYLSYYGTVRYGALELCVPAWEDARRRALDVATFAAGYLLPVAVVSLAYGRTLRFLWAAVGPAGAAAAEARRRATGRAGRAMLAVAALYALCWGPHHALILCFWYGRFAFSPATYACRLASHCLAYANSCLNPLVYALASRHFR
MsrA inhibitor – inhibits bovine methionine sulfoxide reductase A; inhibition, % at 15.5 µM; AID 651718; 360,000 compounds, 0.75% hits; purified bovine MsrA, absorbance read-out; in the data active = inhibition above about 4.5%;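 also: 0% = vehicle wells with enzyme and 100% = reference inhibitor wells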
NadD inh conf – confirmation of Staphylococcus aureus NadD inhibitors; shares compounds with NadD inh; purified S. aureus NadD, colorimetric enzyme assay; inhibition, % at 20 µM; 2,000 compounds, 13% hits; in the data active = inhibition mostly above about 42%, no sharp cut-off; inactive = mostly below about 42%
* = called active by the depositor; nt = no result shown; ! = a repeat was not active.

SMILES	NR2E3 ag-1	bovine MsrA act	NadD inh	NR2E3 ag-2	GalR3 antag	MsrA inhibitor	NadD inh conf
N#CC1=C2SCN(Cc3ccco3)CN2C(=O)CC1c1cccc2ccccc12 (stereo not given)	1.5	1.7	31.3*	-17.1	-2.2	-1.1	9.1
O=C1c2ccc(-c3ccc(F)cc3OCc3ccccc3)cc2S(=O)(=O)c2cccc(C(=O)N3CCN(c4ncc(Cl)cc4Cl)CC3)c21	nt	-11.1	60.6*	5.5	-0.8	-0.2	20.9
CCOC(=O)c1c(C)[nH]c(C(=O)N2CCN(CC)CC2)c1C	0.0	-9.3	-3.3	-17.1	-7.0	-0.4	nt
Cc1cc(Br)cc2c(C(=O)Nc3c(C)n(C)n(-c4ccccc4)c3=O)cc(-c3cccs3)nc12	8.6	-1.7	30.3*	4.3	-11.6	-0.3	9.8
CCc1ccc(-c2cc(C(=O)Nc3c(C)n(C)n(-c4ccccc4)c3=O)c3ccccc3n2)s1	0.4	-4.8	18.4	-29.8	nt	nt	nt
CCOC(=O)c1ccc(N2N=C(C)/C(=C/C=C/c3ccco3)C2=O)cc1	1.1	-2.2	2.7	-10.8	-2.6	-0.9	nt
Cc1nn(Cc2ccc(Cl)c(Cl)c2)c(C)c1NC(=O)c1cn(-c2ccccc2)nc1-c1ccccc1	-1.0	-11.5	33.0*	-7.5	-3.7	-0.2	33.8
O=C(Nc1nc(-c2ccco2)c(-c2ccco2)s1)c1cnccn1	1.1	nt	nt	nt	-2.7	1.9	nt
O=C(C1CCCCC1)N1C[C@H](n2cc(C3CC3)nn2)[C@@H](O)C[C@@H]1c1ccc(Cl)cc1	nt	-7.1	2.6	-5.2	-4.1	1.9	nt
O=Nc1c(O)n(Cc2ccccc2)c2ccccc12	0.9	-2.2	-3.0	-7.9	-5.5	0.8	nt
N#CC1(NC(=O)COc2ccc(C(N)=O)cc2)CCCC1	nt	-4.7	-4.5	-23.4	-8.9	-0.1	nt
O=C(Nc1nc(-c2ccco2)c(-c2ccco2)s1)c1c(F)cccc1Cl	-6.0	-8.4	43.2*	-5.9	-3.5	0.3	34.8
CCc1cccc2c(/C=N/NC(=O)c3cccc(S(=O)(=O)Nc4ccccc4Cl)c3)c[nH]c12	5.0	-1.9	32.0*	-10.0	3.0	2.8	52.5*
CC(C)(C)c1ccc(OCC(=O)Nc2ccc3c4c(cccc24)C(=O)NC3=O)cc1	nt	-2.1	33.7*	-30.0	5.3	1.2	2.5
Cc1ccc(Nc2nc(-c3cccnc3)nc3ccccc23)cc1	-1.2	-4.4	-8.8	-1.8	-3.2	0.3	nt
Cc1ccc(N2C(=O)C3N=NN(CC(=O)N4N=C(c5ccccc5)CC4c4ccccc4)C3C2=O)cc1 (stereo not given)	0.0	-2.2	43.0*	-15.5	-0.4	0.8	31.4
O=c1n(Cc2ccccc2)nc2n1-c1ccccc1SC2	-0.3	-2.1	-0.3	-52.4	-3.0	-0.3	nt
O=C1c2ccc(-c3ccc(Cl)c(C(F)(F)F)c3)cc2S(=O)(=O)c2cccc(C(=O)N3CCN(c4ncc(Br)cn4)CC3)c21	nt	-3.2	52.5*	-16.4	3.1	1.1	1.1
CCN(C1CCCCC1)S(=O)(=O)c1ccc(S(=O)(=O)NCCc2ccncc2)cc1	-0.2	0.1	-6.2	9.4	-5.5	-0.5	nt
O=C1NC[C@H](Cc2ccc(O)cc2)N(C[C@@H]2CCCN2C[C@H](Cc2ccccc2)N2C[C@H](Cc3ccc(O)cc3)N(CC3CCCCCC3)C(=O)C2=O)C1=O	nt	-3.5	38.6*	-7.4	-3.9	-0.6	45.9
c1ccc(C2=Nn3c(nnc3-c3cccs3)SC2)cc1	0.3	-2.2	1.5	-9.3	-4.8	-0.4	nt
Cc1c(N=Cc2nc3ccccc3[nH]2)c(=O)n(-c2ccccc2)n1C	2.8	-4.8	-2.8	-6.1	-4.4	3.7	nt
CCOC(=O)c1c(-c2ccc(-c3ccccc3)cc2)csc1NC(=O)C1C2CCC(O2)C1C(=O)O (stereo not given)	-1.1	-7.4	37.8*	26.4	-1.8	-0.1	56.5*
CCN(CC)S(=O)(=O)c1cccc(C(=O)Nc2cccc(C)c2)c1	0.6	-2.8	-7.9	-31.5	-1.5	-0.9	nt
O=C1CCCN1CCCNC(=S)Nc1ccc(Br)cc1Cl	-1.6	-0.4	-1.4	0.9	3.1	0.7	nt
SMILES	NR2E3 ag-1	bovine MsrA act	NadD inh	NR2E3 ag-2	GalR3 antag	MsrA inhibitor	NadD inh conf
Cc1nc(N/N=C/c2ccc(O)cc2)c2cnn(-c3ccccc3)c2n1	-2.1	-4.3	8.1	-37.7	-3.9	3.2	nt
N#CC1=C(N)OC2=C(C(=O)CC(c3ccco3)C2)C1c1ccc(OCc2c(F)cccc2Cl)cc1 (stereo not given)	-0.5	-1.6	33.6*	-21.3	-7.4	-0.2	19.8
CCOC(=O)Cn1c(=NC(=O)C2COc3ccccc3O2)sc2cc(S(N)(=O)=O)ccc21 (stereo not given)	-1.1	2.4	3.2	-14.6	-1.3	1.2	nt
CCC1CCCCN1C(=O)CCCOc1ccccc1 (stereo not given)	2.6	-2.8	-4.9	-9.0	-1.9	1.8	nt
CC[C@]12c3[nH]c4cc(-c5ccco5)ccc4c3CCN1C(=O)[C@@H](CC(=O)NCC13CC4CC(CC(C4)C1)C3)C[C@@H]2C(=O)N1CCN(C(=O)c2ccco2)CC1	nt	-5.5	39.8*	-25.8	-8.6	2.4	20.2
Cn1c(=O)c2c(SCc3ccccn3)nc(CC(C)(C)C)nc2n(C)c1=O	0.5	-1.4	2.5	-3.9	nt	0.2	nt
O=C1Nc2cc(C(=O)NCCN3CCCCCC3)ccc2S/C1=C\c1ccccc1	-5.3	-3.7	44.1*	6.7	-0.6	-0.3	-16.9
Cc1ccc(Cn2c(C(C)Nc3nc(-c4ccc(F)cc4)cs3)nc3cc(Cl)c(Cl)cc32)cc1 (stereo not given)	-0.5	-2.9	50.0*	-23.0	-3.0	-0.1	10.3
O=C(c1ccco1)N1C(=O)c2cccc3c(S(=O)(=O)N4CCCC4)ccc1c23	0.1	-7.7	-4.9	-0.8	-5.3	0.2	nt
COC(=O)Cn1c(=NC(=O)c2cc(-c3cccs3)nc3ccccc23)sc2cc(S(N)(=O)=O)ccc21	-0.5	-5.8	30.9*	4.1	-3.6	3.2	16.3
Cc1ccc(NC(=O)c2ncn(CCCN(CCCn3cnc(C(=O)Nc4ccc(C)c(C)c4)n3)Cc3ccc4[nH]ccc4c3)n2)cc1C	nt	0.8	38.7*	-27.6	-4.3	0.8	31.7
COc1cccc(/C=C2/Sc3ccc(C(=O)NCCN4CCCCCC4)cc3NC2=O)c1	-3.1	-0.7	41.9*	-12.4	-9.6	0.4	-2.5
Cc1ccc2nc(/N=C(\N)NC(=O)N3c4ccccc4Sc4ccccc43)nc(C)c2c1	-6.5	-3.2	31.0*	-17.4	2.5	-0.1	5.5
S=c1nc[nH]c2c1sc1nc(N3CCOCC3)c3c(c12)CCCC3	4.9	-3.5	32.8*	-2.4	1.5	0.5	-2.0
CCOC(=O)C1CCCN(C2CC(=O)N(c3ccc(C)c(C)c3)C2=O)C1 (stereo not given)	8.0	2.1	-2.4	-1.7	5.7	-0.2	nt
O=C1NC[C@H](Cc2ccccc2)N(C[C@H]2CCCN2C[C@H](Cc2ccccc2)N2C[C@H](Cc3ccc(O)cc3)N(CC3CCCCCC3)C(=O)C2=O)C1=O	nt	2.9	30.8*	-20.6	-4.9	-0.8	47.7*
CN(CCC#N)c1ccc(C=C(C#N)c2cccc(C(F)(F)F)c2)cc1	nt	-11.2	8.6	3.4	nt	nt	nt
C=CCc1c(C)[nH]c(=S)c(C#N)c1C	-0.3	-2.9	33.5*	-10.2	-1.1	0.9	24.3

High-throughput results from PubChem BioAssay.
